# Data taken from ChEMBL document CHEMBL1127590 (J Med Chem, 1994).
# What was measured:
# [1] = In vitro inhibitory activity against human adrenal 3-beta hydroxy-delta 5-teroid isomerase
# Procedure, shortened: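 Microsomes were prepared from human adrenal tissue by homogenization and differential centrifugation. Inhibitor in 50% DMSO was preincubated 10 min at 37 °C in 100 mM potassium phosphate pH 7.5 with 1 mM NAD+. The reaction was started with 100 nM [3H]DHEA and quenched in ethanol after 15 min. DHEA-to-androstenedione conversion was measured by radio-HPLC.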
# [2] = biological target: T1, 3-oxo-5-alpha-steroid 4-dehydrogenase 2 (Homo sapiens, UniProt P31213); test: In vitro inhibitory activity against human type 2 5-alpha reductase
# T1 sequence (P31213 whole entry): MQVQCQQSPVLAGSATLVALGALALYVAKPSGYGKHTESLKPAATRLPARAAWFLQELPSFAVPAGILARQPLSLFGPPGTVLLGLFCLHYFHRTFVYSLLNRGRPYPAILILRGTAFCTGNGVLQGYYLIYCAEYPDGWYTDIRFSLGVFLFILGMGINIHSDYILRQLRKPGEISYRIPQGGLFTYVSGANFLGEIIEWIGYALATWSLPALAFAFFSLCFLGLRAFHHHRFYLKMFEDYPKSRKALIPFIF
# [3] = biological target: T2, 3-oxo-5-alpha-steroid 4-dehydrogenase 1 (Homo sapiens, UniProt P18405); test: In vitro inhibitory activity against human type 1 5-alpha reductase
# T2 sequence (P18405 whole entry): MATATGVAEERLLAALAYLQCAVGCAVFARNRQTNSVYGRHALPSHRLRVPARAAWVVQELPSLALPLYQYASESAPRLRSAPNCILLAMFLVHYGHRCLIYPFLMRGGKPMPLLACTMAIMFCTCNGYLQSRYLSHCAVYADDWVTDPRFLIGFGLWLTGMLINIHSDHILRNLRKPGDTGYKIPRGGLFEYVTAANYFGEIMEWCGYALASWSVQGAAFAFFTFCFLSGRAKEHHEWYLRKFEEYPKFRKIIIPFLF
# Procedure, shortened: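 Used microsomes from baculovirus-infected SF-9 cells expressing recombinant human type 1 5AR, at final enzyme 0.05–5 nM. Buffer at pH 7 and 37 °C contained an NADPH-regenerating system. Inhibitor was preincubated 10 min before adding 100 nM [3H]testosterone.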
Compound,Ki [1],IC50 [2],Ki [3]
CCN(CC)C(=O)[C@H]1CC[C@H]2[C@@H]3CC[C@H]4N(C)C(=O)CC[C@]4(C)[C@H]3CC[C@]12C,20 nM,0.23 nM,5 nM
C[C@]12CCC(=O)C=C1NCC1C2CC[C@@]2(C)C1CC[C@@H]2C(=O)c1c(F)cccc1F (some centres not stated),11 nM,< 0.1 nM,39 nM
C[C@]12CCC(=O)C=C1NCC1C2CC[C@@]2(C)C1CC[C@@H]2C(=O)NC(c1ccccc1)(c1ccccc1)c1ccccc1 (some centres not stated),100 nM,< 0.1 nM,
C[C@]12CCC(=O)C=C1NCC1C2CC[C@@]2(C)C1CC[C@@H]2C(=O)N1CCCCC1 (some centres not stated),110 nM,,85 nM
CCN(CC)C(=O)[C@H]1CCC2C3CN(CC(=O)O)C4=CC(=O)CC[C@]4(C)C3CC[C@@]21C (some centres not stated),180 nM,1500 nM,10000 nM
CCN(CC)C(=O)[C@H]1CCC2C3CN=C4C=C(O)C5CC5[C@]4(C)C3CC[C@@]21C (some centres not stated),95 nM,1.8 nM,14000 nM
CCN(CC)C(=O)[C@H]1CCC2C3CN(CC)C4=CC(=O)CC[C@]4(C)C3CC[C@@]21C (some centres not stated),49 nM,,1300 nM
CC(C)CC(=O)[C@H]1CCC2C3CNC4=C(Br)C(=O)CC[C@]4(C)C3CC[C@@]21C (some centres not stated),2.3 nM,,3.2 nM
C[C@]12CCC(=O)C=C1NCC1C2CC[C@@]2(C)C1CC[C@@H]2C(=O)N1CCSCC1 (some centres not stated),31 nM,,
C[C@]12CCC(=O)C=C1NCC1C2CC[C@@]2(C)C1CC[C@@H]2C(=O)N1CCNCC1 (some centres not stated),220 nM,,
CCN(CC)C(=O)[C@H]1CCC2C3CN(Cc4ccccc4)C4=CC(=O)CC[C@]4(C)C3CC[C@@]21C (some centres not stated),16000 nM,,10000 nM
CCN(CC)C(=O)[C@H]1CCC2C3CN(C#N)C4=CC(=O)CC[C@]4(C)C3CC[C@@]21C (some centres not stated),1500 nM,42 nM,8300 nM
CC(C)(C)NC(=O)[C@H]1CCC2C3CN=C4C=C(O)C5CC5[C@]4(C)C3CC[C@@]21C (some centres not stated),300 nM,4.4 nM,49000 nM
CC(C)CC(=O)[C@H]1CCC2C3CNC4=CC(=O)CC[C@]4(C)C3CC[C@@]21C (some centres not stated),10 nM,< 0.1 nM,
CCCN1CC2C(CC[C@@]3(C)C2CC[C@@H]3C(=O)NC(c2ccccc2)c2ccccc2)[C@@]2(C)C=CC(=O)C=C12 (some centres not stated),180 nM,1.3 nM,340 nM
CCN(CC)C(=O)[C@H]1CCC2C3CCNC4=CC(=O)CC[C@]4(C)C3CC[C@@]21C (some centres not stated),1500 nM,3.8 nM,1000 nM
CCC1=C2NCC3C(CC[C@@]4(C)C3CC[C@@H]4C(=O)N(CC)CC)[C@@]2(C)CCC1=O (some centres not stated),47 nM,180 nM,4100 nM
CCN(CC)C(=O)[C@H]1CCC2C3CNC4=C(I)C(=O)CC[C@]4(C)C3CC[C@@]21C (some centres not stated),15 nM,,690 nM
CC(C)(C)NC(=O)[C@H]1CC[C@H]2[C@@H]3CC=C4C=C(C(=O)O)CC[C@]4(C)[C@H]3CC[C@]12C [EPRISTERIDE],160 nM,0.18 nM,1600 nM
CC(C)c1cc(C(C)C)c(C(=O)[C@H]2CCC3C4CNC5=CC(=O)CC[C@]5(C)C4CC[C@@]32C)c(C(C)C)c1 (some centres not stated),1900 nM,0.5 nM,280 nM
C[C@]12CCC(=O)C=C1NCC1C2CC[C@@]2(C)C1CC[C@@H]2C(=O)CC1CCCCC1 (some centres not stated),16 nM,< 0.1 nM,4 nM
C[C@]12CCC(=O)C=C1NCC1C2CC[C@@]2(C)C1CC[C@@H]2C(=O)N1CCOCC1 (some centres not stated),190 nM,,
C[C@]12CCC(=O)C=C1NCC1C2CC[C@@]2(C)C1CC[C@@H]2C(=O)NC(C1CCCCC1)C1CCCCC1 (some centres not stated),4000 nM,,
CCN(CC)C(=O)[C@H]1CCC2C3CNC4=CC(=O)C(C)C[C@]4(C)C3CC[C@@]21C (some centres not stated),510 nM,3.4 nM,3500 nM
CCCCCCN1CC2C(CC[C@@]3(C)C2CC[C@@H]3C(=O)N(CC)CC)[C@@]2(C)CCC(=O)C=C12 (some centres not stated),11000 nM,,5900 nM
CN1CC2C(CC[C@@]3(C)C2CC[C@@H]3C(=O)NC(C)(C)C)[C@@]2(C)C=CC(=O)C=C12 (some centres not stated),62 nM,6.7 nM,1400 nM
CCCN1CC2C(CC[C@@]3(C)C2CC[C@@H]3C(=O)N(CC)CC)[C@@]2(C)CCC(=O)C=C12 (some centres not stated),520 nM,,24000 nM
CCN(CC)C(=O)[C@H]1CCC2C3CNC4=C(CN(C)C)C(=O)CC[C@]4(C)C3CC[C@@]21C (some centres not stated),1200 nM,170 nM,10000 nM
